According to ChEMBL document CHEMBL1155892, “Characterization of polyketide metabolites from foliar endophytes of Picea glauca” (J Nat Prod, 2008):
Calls of active or inactive are those of the source. No cut-off for these calls is given here.

Key:
[1] = test system: Choristoneura fumiferana; test: Toxicity against Choristoneura fumiferana assessed as reduction in body weight by diet incorporation assay; assay type: functional, organism-based
In short: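 Spruce budworm diet-incorporation bioassay with disease-free larvae. Extract dissolved in CH2Cl2, mixed into synthetic diet at 400 µg/g, solvent evaporated overnight. Ten second-instar larvae per cup, 3 cups per extract, held at 25 °C, 55% RH, 16 h light/day until fifth instar (about 1 week). Each larva weighed and head capsule width measured. ANOVA with Fisher's LSD; rugulosin positive control, CH2Cl2 negative control.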

[2] = test system: Saccharomyces cerevisiae; test: Toxicity against Saccharomyces cerevisiae by disc diffusion method; assay type: functional, organism-based
In short: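 Antifungal screen by disc diffusion. Dried extract, 50 mg dissolved in 1 mL CH2Cl2; 10 µL applied to each small filter disc under aseptic conditions, solvent left to evaporate overnight. Discs placed on malt extract agar plates inoculated with a lawn of yeast, incubated at 25 °C, and inhibition zones measured.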

[3] = test system: Hep 3B2; test: Cytotoxicity against human Hep3B cells; assay type: functional, cell-based

## Cc1ccc(O)c2c1C[C@@H](C)OC2=O
[1]
  Activity: Active
[2]
  Activity: Active

## COc1cc(OC)c2c(c1)C(C)OC2=O (stereo not drawn)
[1]
  Activity: Active
[2]
  Activity: Active

## COc1cc(OC)c(C(=O)O)c(C(C)=O)c1
[1]
  Activity: Active
[2]
  Activity: Active

## C[C@@H]1Cc2c(C=O)ccc(O)c2C(=O)O1
[1]
  Activity: Active
[2]
  Activity: Active

## COC(=O)c1c(O)c(C)cc2oc3cccc(O)c3c(=O)c12
[1]
  Activity: Active
[2]
  Activity: Active

## OCCc1ccc(O)cc1
[1]
  Activity: Active
[3]
  Activity: inactive
[2]
  Activity: Active

## COC(=O)c1c(OC)cc(OC)cc1C(C)=O
[1]
  Activity: Active
[2]
  Activity: Active

## CCCCC1=C(C)COC1=O
[1]
  Activity: Active
[2]
  Activity: Active

## COC(=O)c1ccc(O)c2c1C[C@@H](C)OC2=O
[1]
  Activity: Active
[2]
  Activity: Active

## C[C@@H]1Cc2cccc(O)c2C(=O)O1
[1]
  Activity: Active
[2]
  Activity: Active

## CCC[C@@H]1Cc2cc(OC)cc(O)c2C(=O)O1
[1]
  Activity: Active
[2]
  Activity: Active
